Compound activity deposited in PubChem by Broad Institute.
PglD inh: C. jejuni PglD acetyltransferase inhibitors, primary screen, biochemical, DTNB colorimetric, single point | purified PglD enzyme, DTNB colorimetric CoA detection | actives 0.098% (n = 360,000) | inhibition, % at 12.5 µM; in the data active = inhibition above about 16%, passing the limit was not always enough; inconclusive = no clear call, values can overlap the other calls
XiGFP reactiv: activators of inactive X chromosome reactivation, primary screen, imaging, XiGFP fibroblasts, GFP high-content imaging, set 2. AID 743238, 2013. actives 0.055% (n = 360,000). activation, % at 7.58 µM. XiGFP mouse fibroblasts, % GFP-positive cells imaging, 3 d; cells co-treated with 5-aza-dC sensitizer; scaled so ellipticine positive control = 100%;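 active = mean normalized replicate activation at least 10% and every replicate at or above 10%; inconclusive = only one of the two criteria met; inactive = mean below 10% and not all replicates reach 10%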
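Assay system: SV40-immortalized XiGFP fibroblast cells, line 68-5-11; buffer or medium: DMEM plus 5-aza-dC sensitizer; compound: one concentration, pinned; timing: compounds 3 days, fix/stain 15 min at room temperature; benchmarks: positive control ellipticine, 6 µM final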
Statin myotox sup: suppressors of statin myotoxicity in C2C12 myotubes, primary screen, cell-based, single point, plate reader; AID 602340, 2012; actives 0.78% (n = 330,000); rescue of ATP level, % at 7.49 µM; C2C12 myotubes + simvastatin, ATP luminescence, 48 h; scaled: DMSO 0, geranylgeraniol control 100;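 active = mean ATP rescue above about 67%, or every replicate alone reaching that limit, limit read from the data, passing the limit was not always enough; inconclusive = no clear call, values can overlap the other calls; inactive = mean under the limit and some replicate under it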;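 note: myotubes were challenged with 10 µM simvastatin during compound exposure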
DENV2 CPE rescue: inhibitors of DENV2 cytopathic effect, primary screen, cell-based, plate reader, single concentration | DENV2-infected cells, cytopathic effect rescue | CPE inhibition, % at 9.99 µM | actives 1.7% (n = 350,000); in the data active = CPE inhibition above about 20%, passing the limit was not always enough; inconclusive = no clear call, values can overlap the other calls; tested in BHK-21 cells
E-sel inducer: E-selectin induction in HUVECs, primary screen, imaging, HUVEC, immunofluorescence imaging, single point; P16581; normalized: neutral wells 0, TNF-alpha wells 100; activation, % at 7.58 µM; actives 0.37% (n = 260,000);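 active = mean E-selectin-positive cell signal at least 10% of the positive control, reached in at least 60% of replicates, without over 20% cell loss; inconclusive = no rule given, readout overlaps actives, possibly toxicity-flagged; inactive = the rest, including those meeting only one limit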
Target sequence (P16581 whole entry, looked up): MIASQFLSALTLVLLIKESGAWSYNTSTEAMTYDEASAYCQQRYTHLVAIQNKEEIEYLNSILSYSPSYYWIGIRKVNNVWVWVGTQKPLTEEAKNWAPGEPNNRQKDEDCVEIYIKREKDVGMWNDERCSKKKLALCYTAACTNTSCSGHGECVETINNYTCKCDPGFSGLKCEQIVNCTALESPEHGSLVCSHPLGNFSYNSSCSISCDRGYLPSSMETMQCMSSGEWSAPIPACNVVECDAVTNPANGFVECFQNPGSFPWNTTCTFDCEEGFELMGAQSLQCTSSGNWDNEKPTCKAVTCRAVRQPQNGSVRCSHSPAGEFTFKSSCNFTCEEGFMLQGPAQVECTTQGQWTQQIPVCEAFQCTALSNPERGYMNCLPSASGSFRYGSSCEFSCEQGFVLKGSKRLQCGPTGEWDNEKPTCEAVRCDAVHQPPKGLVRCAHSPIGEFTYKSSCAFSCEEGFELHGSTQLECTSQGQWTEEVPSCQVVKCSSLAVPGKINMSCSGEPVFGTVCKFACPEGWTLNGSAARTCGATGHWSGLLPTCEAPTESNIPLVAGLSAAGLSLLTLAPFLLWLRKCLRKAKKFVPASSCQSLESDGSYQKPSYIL
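System: HUVEC, human umbilical vein endothelial cells; quantity: 3,000 cells/well; buffer or medium: EGM-2 medium, gelatin-coated wells; dosing: single-point compound dose; detection: immunofluorescence imaging; evaluation: % PE-positive cells; benchmarks: TNF-alpha, DMSO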
FGF22 binding: binders of human FGF22 protein, primary screen, FGF22 synaptogenesis inhibitor project, biophysical, thermal shift, single point. Fibroblast growth factor 22 (Homo sapiens), Q9HCT0. recombinant FGF22 thermal shift, SYPRO orange fluorescence; percent of sucrose octasulfate shift, DMSO zero. activity (Tm shift, normalised), % at 9.99 µM. actives 1.5% (n = 340,000);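 active = mean Tm shift, scaled 0 neutral to 100 positive control, at about 1.3% or above, every replicate too, limit read from the data; inconclusive = no clear call, values can overlap the other calls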
Of the large screens only hits and unclear results are named; the others gave an inactive call. An excerpt weighted towards active compounds, which were near 3.3% of everything screened.

C[C@@H]1CN([C@@H](C)CO)C(=O)c2cccc(NC(=O)CCCCCC(=O)Nc3ccccc3N)c2O[C@@H]1CN(C)Cc1ccc(Cl)c(Cl)c1	none
CCN(CC)CCN1CCn2c3c(c4cc(C)ccc42)CCCC31 (stereo not given)	FGF22 binding 43 (no result: PglD inh, Statin myotox sup, E-sel inducer)
Cc1noc(C)c1NC(=O)Nc1ccc2c(c1)C(=O)N([C@H](C)CO)C[C@H](C)[C@@H](CN(C)Cc1ccccc1)O2	DENV2 CPE rescue 23
CCOc1ccccc1NC(=O)N1CCC(NC(=O)c2ccccc2C)CC1	none (no result: XiGFP reactiv, Statin myotox sup, DENV2 CPE rescue, E-sel inducer, FGF22 binding)
CN(C)CCCNC(=S)Nc1ccc(Oc2ccccc2)cc1	none (no result: PglD inh, Statin myotox sup, E-sel inducer)
O=C(N[C@H]1CC[C@H](CC(=O)N2CCc3ccccc3C2)O[C@@H]1CO)C1CC1	none
COc1ccc2c3c([nH]c2c1)[C@H](CO)N(C(=O)Nc1ccccc1F)CC31CCN(C(=O)C2CC2)CC1	none (no result: PglD inh, Statin myotox sup)
C[C@@H]1CN([C@H](C)CO)C(=O)c2cc(NC(=O)Nc3ccc(F)cc3)ccc2O[C@@H]1CN(C)S(=O)(=O)c1ccc(F)cc1	none
C[C@H](CO)N1C[C@H](C)[C@H](CN(C)Cc2ccc(Cl)c(Cl)c2)Oc2c(NC(=O)c3cnccn3)cccc2C1=O	none
NC(=O)[C@@H]1CC2(CC(c3cccc(NC(=O)COc4ccc(Cl)cc4)c3)=NO2)CN1C(=O)COc1ccc(Cl)cc1 (stereo not given in full)	DENV2 CPE rescue inconclusive
O=C(NC[C@H]1N[C@H](CO)[C@H]1c1ccccc1)c1ccccc1F	DENV2 CPE rescue 23
C[C@@H]1CN([C@@H](C)CO)C(=O)c2cc(NC(=O)Cc3cn(C)c4ccccc34)ccc2O[C@H]1CN(C)C(=O)NC1CCCCC1	DENV2 CPE rescue 24 (no result: E-sel inducer)
CCOC(=O)C1=C(C)NC(=S)N(C=O)C1c1ccccc1 (stereo not given)	none (no result: PglD inh, Statin myotox sup, E-sel inducer)
COc1ccc(C(=O)/C(=C/c2cccs2)c2nc3ccccc3o2)cc1	Statin myotox sup 94 (no result: XiGFP reactiv, DENV2 CPE rescue, E-sel inducer, FGF22 binding)
Cc1ccc(C(=O)N2CCCC(Nc3ccc(F)c(F)c3)C2)cn1 (stereo not given)	none
Cc1ccc(SCCN2CCC(NC(=O)OCc3ccccc3)CCC2=O)cc1 (stereo not given)	DENV2 CPE rescue 32.3 (no result: E-sel inducer)
COCC(=O)N(C)C[C@H]1Oc2ncc(-c3ccccc3C)cc2C(=O)N([C@@H](C)CO)C[C@H]1C	none
C[C@@H]1CN([C@@H](C)CO)C(=O)c2cccc(NC(=O)c3cnccn3)c2O[C@H]1CN(C)S(=O)(=O)c1ccc(Cl)cc1	none (no result: PglD inh, Statin myotox sup, DENV2 CPE rescue, FGF22 binding)
Cn1cc(Cl)c(C(=O)NC(=S)Nc2sc3c(c2C#N)CCCCC3)n1	FGF22 binding 51.8 (no result: PglD inh, Statin myotox sup, E-sel inducer)
COCCNC(=O)C(c1ccc(C)o1)N(CCOC)C(=O)Cn1nnc2ccccc21 (stereo not given)	FGF22 binding 44 (no result: PglD inh, Statin myotox sup, E-sel inducer)
COc1cccc(NC(=O)Nc2ccc3c(c2)C(=O)N(C)C[C@@H](OC)[C@@H](C)CN(C)[C@H](C)CO3)c1	DENV2 CPE rescue 26
O=C(Nc1ccc(O)cc1)c1ccc2c(c1)C(=O)N(Cc1cccnc1)C2=O	DENV2 CPE rescue 22.4 (no result: Statin myotox sup)
CCC(=O)N1CCc2cc(S(=O)(=O)CCC(=O)NCCc3ccc(OC)c(OC)c3)ccc21	Statin myotox sup 107 (no result: XiGFP reactiv, DENV2 CPE rescue, E-sel inducer, FGF22 binding)
Cc1ccc(S(=O)(=O)N[C@@H]2CC[C@H](CCNC(=O)C3CC3)O[C@H]2CO)cc1	none
COc1cc(NC(=O)[C@@H](Cc2ccccc2)NC(=O)[C@H]2O[C@@H](n3ccc(=O)[nH]c3=O)[C@H](O)[C@@H]2O)cc(OC)c1OC	DENV2 CPE rescue 43 (no result: PglD inh, Statin myotox sup)
